Consider eight molecules from ChEMBL document CHEMBL1156555, “Synthesis and anti-inflammatory activity of 2-aryloxy methyl oxazolines” (Bioorg Med Chem Lett, 2008).

The subject of data set [1] is Rattus norvegicus. The data set is described as follows: Toxic ulcerogenic effect in albino rat assessed as incidence of ulcer at 400 mg/kg, po. The class given is toxicity, organism-based. Further details: dose 400 mg/kg, route oral. The following applies: in vivo. In outline:
(§1)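 Rats (200–230 g) in groups of 10 were fasted 24 h, then given the compound orally. They were killed 5 h after dosing. Stomach and small intestine were examined under a microscope for hyperemia, epithelial shedding, petechiae, frank haemorrhage, and erosion or ulceration with or without perforation. Any of these criteria counted as ulcerogenic.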

For data set [2], the system named is Rattus norvegicus. The data set is described as follows: Toxic ulcerogenic effect in albino rat assessed as incidence of ulcer at 100 mg/kg, po. The class given is toxicity, organism-based. Further details: dose 100 mg/kg, route oral. The following applies: in vivo. The gist of the method: as §1
In data set [3] the test system is Rattus norvegicus. The data set is described as follows: Antiinflammatory activity in albino rat assessed as inhibition of carrageenan-induced paw edema at 80 mg/kg, po administered 30 mins prior to challenge relative to control. The format is functional. In outline: (§2)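 Groups of five rats (200–230 g) were dosed orally. After 30 min, 0.2 ml of 1% carrageenan in 0.9% NaCl was injected subcutaneously into the hind-paw plantar aponeurosis. Paw volume was read by water plethysmometer before and at 3 h. % inhibition = (1 − vt/vc) × 100, using mean relative oedema changes against five carrageenan-only controls.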
Background: Carrageenan injected into the paw causes an acute inflammation.

Data set [4] deals with Rattus norvegicus. The data set is described as follows: Toxic ulcerogenic effect in albino rat assessed as incidence of hyperemia at 100 mg/kg, po. The class given is toxicity, organism-based. Also on record: dose 100 mg/kg, route oral. The following applies: in vivo. In outline: as §1
The test system of data set [5] is Rattus norvegicus. The data set is described as follows: Toxic ulcerogenic effect in albino rat assessed as incidence of hyperemia at 400 mg/kg, po. The format is toxicity, organism-based. Further details: dose 400 mg/kg, route oral. The following applies: in vivo. In outline: as §1
In data set [6] the test system is Rattus norvegicus. As to the kind of experiment: Toxic ulcerogenic effect in albino rat assessed as incidence of hyperemia at 200 mg/kg, po. The class given is toxicity, organism-based. Also on record: dose 200 mg/kg, route oral. Particulars: in vivo. The gist of the method:
as §1

Data set [7] concerns Rattus norvegicus. The data set is described as follows: Antiinflammatory activity in po dosed albino rat assessed as inhibition of carrageenan-induced paw edema administered 30 mins prior to challenge. The format is functional.
Data set [8] deals with Rattus norvegicus. The data set is described as follows: Antiinflammatory activity in albino rat assessed as inhibition of carrageenan-induced paw edema at 40 mg/kg, po administered 30 mins prior to challenge relative to control. The format is functional. The gist of the method:
as §2

The subject of data set [9] is Rattus norvegicus. The data set is described as follows: Toxic ulcerogenic effect in albino rat assessed as incidence of ulcer at 200 mg/kg, po. Also on record: dose 200 mg/kg, route oral. The format is toxicity, organism-based. The following applies: in vivo. In outline:
as §1

The nature of data set [10]: Acute toxicity in albino rat assessed as mortality after 24 hrs. The following applies: in vivo, read-out: ALD50. The format is organism-based. The gist of the method:
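Albino rats (200–230 g), groups of 10, given test compounds intraperitoneally at several dose levels. Percent mortality per group recorded 24 h after dosing. ALD50 calculated from the mortality data by a previously described method.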

Data set [11] relates to Rattus norvegicus. As to the kind of experiment: Antiinflammatory activity in albino rat assessed as inhibition of carrageenan-induced paw edema at 20 mg/kg, po administered 30 mins prior to challenge relative to control. The class given is functional. In outline: as §2
A further data set is filed under the species Oryctolagus cuniculus. As to the kind of experiment: Inhibition of cyclooxygenase in rabbit colon microsomes assessed as reduction in conversion of arachidonic acid to PGE2 at 10 uM by liquid scintillation spectrometry relative to control. The gist of the method: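 Rabbit distal colon mucosa (2–3 g) was homogenized in 0.1 M Tris pH 8.0, and the microsomal pellet was used fresh. Microsomes were incubated with the test agent for 10 min at 37 °C in Tris-HCl pH 8.0 with 2 mM reduced glutathione, L-tryptophan and hematin. Products were separated by isocratic HPLC (150 mM orthophosphoric acid pH 3.5, 30% acetonitrile; UV 214 nm), and PGE2-co-eluting radioactivity was counted by liquid scintillation.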

As usually defined, the inhibition in vivo is the relative decrease from the control value, in per cent. In general, ED50 refers to the dose at which the effect has come halfway, by size or by number of responders. `Clc1ccccc1OCC1=NCCO1`: the Activity is 80% in the data set with Rattus norvegicus [1]; 40% with Rattus norvegicus [2]; 20% with Rattus norvegicus [4]; 60% in the data set with Rattus norvegicus [5]; 40% in the data set on Rattus norvegicus [6]; 30% with Rattus norvegicus [9]. The inhibition in vivo at 80 mg/kg in the data set on Rattus norvegicus [3] was 45.5%. Further, the ED50 in the data set on Rattus norvegicus [7] was 77.5 mg/kg. The inhibition in vivo at 40 mg/kg in the data set with Rattus norvegicus [8] was 22.2%. In [10], the LD50 at 24 h is above 1000 mg/kg. Also, in the data set on Rattus norvegicus [11], the inhibition in vivo at 20 mg/kg turned out to be 13.7%.
A word on the inhibition: it is the change of the read-out against control, counted positive when it falls. Take `CC(=O)Oc1ccccc1C(=O)O` [ASPIRIN]: the Activity in the data set with Rattus norvegicus [1] stood at 90%; with Rattus norvegicus [2], 80%; with Rattus norvegicus [4], 30%; with Rattus norvegicus [5] it was 90%; in the data set with Rattus norvegicus [6], 60%; in the data set with Rattus norvegicus [9] it was 90%. For the same molecule, the inhibition in vivo at 80 mg/kg in the data set with Rattus norvegicus [3] was determined as 59.6%. Also, the inhibition in vivo at 40 mg/kg in the data set on Rattus norvegicus [8] was determined as 35.5%. Besides, the inhibition in the data set listed under Oryctolagus cuniculus stood at 65%. The inhibition in vivo at 20 mg/kg in the data set on Rattus norvegicus [11] stood at 30.4%.
Regarding `Brc1ccc(OCC2=NCCO2)cc1`, the Activity in the data set with Rattus norvegicus [1] amounted to 15%; in the data set with Rattus norvegicus [2] it was 5%; with Rattus norvegicus [4], 60%; in the data set with Rattus norvegicus [5], 100%; in the data set on Rattus norvegicus [6], 80%; in the data set with Rattus norvegicus [9], 10%. The inhibition in vivo at 80 mg/kg in the data set with Rattus norvegicus [3] was 60.1%. For the same molecule, the ED50 with Rattus norvegicus [7] was 65.5 mg/kg. Also, the inhibition in vivo at 40 mg/kg in the data set on Rattus norvegicus [8] turned out to be 48.5%. For the same molecule, the LD50 at 24 h in data set [10] was above 1000 mg/kg. Also, the inhibition in the data set filed under Oryctolagus cuniculus worked out at 60%. In the data set on Rattus norvegicus [11], the inhibition in vivo at 20 mg/kg was 35.5%.
With `Cc1ccccc1OCC1=NCCO1`, the Activity stood at 40% in the data set with Rattus norvegicus [1]; 10% in the data set on Rattus norvegicus [2]; 40% in the data set on Rattus norvegicus [4]; 100% in the data set on Rattus norvegicus [5]; 60% in the data set with Rattus norvegicus [6]; 20% with Rattus norvegicus [9]. Besides, the inhibition in vivo at 80 mg/kg with Rattus norvegicus [3] worked out at 55.3%. In the data set on Rattus norvegicus [7], the 50% effective dose (ED50) stood at 78.3 mg/kg. Further, the inhibition in vivo at 40 mg/kg in the data set with Rattus norvegicus [8] stood at 29.5%. In addition, the LD50 at 24 h in [10] is above 1000 mg/kg. Besides, in the data set filed under Oryctolagus cuniculus, the inhibition was determined as 20%. The inhibition in vivo at 20 mg/kg with Rattus norvegicus [11] stood at 3.1%.
On to `Fc1ccc(OCC2=NCCO2)cc1`, for which the Activity in the data set on Rattus norvegicus [1] is reported as 75%; in the data set on Rattus norvegicus [2], 50%; with Rattus norvegicus [4], 25%; in the data set with Rattus norvegicus [5] it was 50%; in the data set on Rattus norvegicus [6], 40%; in the data set on Rattus norvegicus [9], 25%. Moreover, in the data set with Rattus norvegicus [3], the inhibition in vivo at 80 mg/kg came out at 40.5%. In the data set with Rattus norvegicus [7], the ED50 stood at 75.5 mg/kg. In the data set with Rattus norvegicus [8], the inhibition in vivo at 40 mg/kg is 30.2%. Besides, the LD50 at 24 h in [10] is above 1000 mg/kg. The inhibition in vivo at 20 mg/kg in the data set on Rattus norvegicus [11] was 18.5%.
In the case of `Fc1ccccc1OCC1=NCCO1`, the Activity in the data set with Rattus norvegicus [1] came out at 20%; in the data set on Rattus norvegicus [2], 10%; in the data set on Rattus norvegicus [4], 40%; with Rattus norvegicus [5], 80%; in the data set with Rattus norvegicus [6], 60%; with Rattus norvegicus [9], 15%. Moreover, the inhibition in vivo at 80 mg/kg with Rattus norvegicus [3] was 60.1%. Besides, the ED50 in the data set on Rattus norvegicus [7] came to 76.2 mg/kg. In addition, the inhibition in vivo at 40 mg/kg in the data set on Rattus norvegicus [8] turned out to be 30.5%. Further, the LD50 at 24 h in data set [10] was above 1000 mg/kg. The inhibition in the data set filed under Oryctolagus cuniculus came out at 65%. Moreover, in the data set on Rattus norvegicus [11], the inhibition in vivo at 20 mg/kg is 20.6%.
On to `O=[N+]([O-])c1cccc(OCC2=NCCO2)c1`, for which the Activity with Rattus norvegicus [1] was 80%; with Rattus norvegicus [2], 45%; with Rattus norvegicus [4], 20%; with Rattus norvegicus [5], 55%; with Rattus norvegicus [6], 35%; in the data set with Rattus norvegicus [9], 30%. The inhibition in vivo at 80 mg/kg in the data set with Rattus norvegicus [3] is 46.5%. Further, in the data set with Rattus norvegicus [7], the ED50 worked out at 75.5 mg/kg. In the data set on Rattus norvegicus [8], the inhibition in vivo at 40 mg/kg turned out to be 29.4%. Moreover, the LD50 at 24 h in data set [10] was above 1000 mg/kg. The inhibition in vivo at 20 mg/kg in the data set on Rattus norvegicus [11] stood at 15.5%.
For `Cc1ccc(OCC2=NCCO2)c(C)c1`, the Activity in the data set with Rattus norvegicus [1] came to 18%; in the data set with Rattus norvegicus [2], 15%; in the data set with Rattus norvegicus [4], 25%; with Rattus norvegicus [5], 75%; in the data set with Rattus norvegicus [6], 50%; in the data set with Rattus norvegicus [9] it was 25%. For the same molecule, the inhibition in vivo at 80 mg/kg in the data set with Rattus norvegicus [3] worked out at 85.5%. Also, in the data set on Rattus norvegicus [7], the ED50 amounted to 57.3 mg/kg. In the data set on Rattus norvegicus [8], the inhibition in vivo at 40 mg/kg was determined as 46.5%. In [10], the LD50 at 24 h was above 1000 mg/kg. In addition, in the data set with Rattus norvegicus [11], the inhibition in vivo at 20 mg/kg worked out at 31.4%.
